Measurements reported in ChEMBL document CHEMBL1926547, “Structure based drug design, synthesis and evaluation of 4-(benzyloxy)-1-phenylbut-2-yn-1-ol derivatives as 5-lipoxygenase inhibitors” (Eur J Med Chem, 2012).
The source made the active and inactive calls. The rule behind the calls is not given here.

Assays:
[1] = molecular target: T1, Polyunsaturated fatty acid 5-lipoxygenase (Homo sapiens, UniProt P09917); assay: Inhibition of 5-LOX assessed as decrease in oxygen concentration using arachidonic acid as substrate by polarigraphic method with Clark's oxygen electrode
T1 sequence (P09917 whole entry): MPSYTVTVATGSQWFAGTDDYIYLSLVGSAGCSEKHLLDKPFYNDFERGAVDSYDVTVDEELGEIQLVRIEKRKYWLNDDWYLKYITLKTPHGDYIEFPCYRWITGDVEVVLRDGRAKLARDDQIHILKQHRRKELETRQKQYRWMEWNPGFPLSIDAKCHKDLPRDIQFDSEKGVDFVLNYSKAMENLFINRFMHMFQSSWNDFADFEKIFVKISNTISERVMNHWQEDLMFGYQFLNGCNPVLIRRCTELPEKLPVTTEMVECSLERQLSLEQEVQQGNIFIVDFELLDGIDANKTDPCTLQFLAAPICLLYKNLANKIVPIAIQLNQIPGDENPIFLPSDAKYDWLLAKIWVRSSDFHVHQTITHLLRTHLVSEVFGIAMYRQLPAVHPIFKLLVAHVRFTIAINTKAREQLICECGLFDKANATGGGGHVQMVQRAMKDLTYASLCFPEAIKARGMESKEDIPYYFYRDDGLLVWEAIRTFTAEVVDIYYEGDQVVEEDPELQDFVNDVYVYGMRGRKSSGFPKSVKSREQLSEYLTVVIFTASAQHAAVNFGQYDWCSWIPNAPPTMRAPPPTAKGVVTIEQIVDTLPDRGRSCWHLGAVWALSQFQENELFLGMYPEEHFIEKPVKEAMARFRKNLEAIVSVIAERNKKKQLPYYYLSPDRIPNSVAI
Procedure, shortened: (§1)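 Purified 5-LOX, activity measured polarographically by Clark oxygen electrode as rate of O2 decrease. Enzyme in 100 mM phosphate pH 6.3, 3 mL final, with compound (DMSO stocks, various concentrations); reaction started with arachidonic acid 133 μM, 25 °C; maximal slope used. IC50 from concentration–inhibition curve; each assay repeated thrice.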

[2] = molecular target: T2, Polyunsaturated fatty acid 5-lipoxygenase (Homo sapiens) (UniProt P09917); assay: Irreversible inhibition of 5-LOX assessed as decrease in oxygen concentration using arachidonic acid as substrate at 10-fold increased enzyme concentration pre-incubated for 5 mins before substrate addition by polarigraphic method with Clark's oxygen electrode
T2 sequence (whole entry): T1 sequence (P09917 whole entry)
Procedure, shortened: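 Oxygen-electrode 5-LOX assay run with 10-fold excess enzyme: enzyme and compound incubated 5 min, then reaction initiated with arachidonic acid 133 μM; AA-861 control.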

[3] = molecular target: T2, Polyunsaturated fatty acid 5-lipoxygenase (Homo sapiens); assay: Irreversible inhibition of 5-LOX assessed as decrease in oxygen concentration using arachidonic acid as substrate measured after dilution by polarigraphic method with Clark's oxygen electrode
[4] = molecular target: T2, Polyunsaturated fatty acid 5-lipoxygenase (Homo sapiens); assay: Inhibition of 5-LOX assessed as decrease in oxygen concentration using arachidonic acid as substrate by polarigraphic method with Clark's oxygen electrode in presence of 0.1 mg/mL BSA
Procedure, shortened: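 Oxygen-electrode 5-LOX assay (phosphate pH 6.3, 25 °C) with enzyme pre-incubated with BSA 0.1 mg/mL plus compound before starting with arachidonic acid 133 μM; reduced inhibition taken as sign of non-specific binding. AA-861 control.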

[5] = system: COLO 205; assay: Growth inhibition of human COLO205 cells after 48 hrs by MTT assay; assay type: functional; details: COLO 205, 48 h
Procedure, shortened: (§2)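 Cells kept in RPMI-1640 + 10% heat-inactivated FBS, penicillin/streptomycin, 2 mM glutamine, 37 °C 5% CO2; seeded 5×10^3/well the day before, washed with PBS, fresh medium. Compounds 0.1–100 μM, 48 h; MTT 4 h at 37 °C, formazan dissolved in DMSO, OD 570 nm. GI50 from dose-survival curves; three experiments in triplicate.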

[6] = system: HepG2; assay: Growth inhibition of human HepG2 cells after 48 hrs by MTT assay; assay type: functional; details: HepG2, 48 h; procedure, shortened: as §2
[7] = system: MDA-MB-231; assay: Growth inhibition of human MDA-MB-231 cells after 48 hrs by MTT assay; assay type: functional; details: MDA-MB-231, 48 h; procedure, shortened: as §2
[8] = system: HaCaT; assay: Cytotoxicity against human HaCaT cells at up to 100 uM after 48 hrs by MTT assay; assay type: cell-based; procedure, shortened: as §2
[9] = system: Mus musculus; assay: Antiinflammatory activity against LPS-induced inflammation in BALB/c mouse acute lung injury model assessed as reduction in total cell count bronchoalveolar lavage fluid at 50 mg/kg, ip administered 1 hr prior to LPS challenge measured after 12 hrs by Wright-Giemsa staining based hemocytometry; assay type: functional, organism-based; set-up: dose 50 mg/kg
Procedure, shortened: (§3)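 Male BALB/c mice (20–25 g, 6/group), intratracheal LPS 1 mg/kg in PBS under ketamine/xylazine, compound 50 mg/kg ip 1 h prior. At 12 h, lavage three times with 0.5 mL PBS via tracheal cannula; pellet resuspended; total cells by hemocytometer; differentials from ≥200 cells on Wright–Giemsa smear. Mean ± SEM, unpaired t-test.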

[10] = system: Mus musculus; assay: Antiinflammatory activity against LPS-induced inflammation in BALB/c mouse acute lung injury model assessed as reduction in neutrophil count in bronchoalveolar lavage fluid at 50 mg/kg, ip administered 1 hr prior to LPS challenge measured after 12 hrs by Wright-Giemsa staining based hemocytometry; assay type: functional, organism-based; set-up: dose 50 mg/kg; procedure, shortened: as §3
[11] = system: Mus musculus; assay: Antiinflammatory activity against LPS-induced inflammation in BALB/c mouse acute lung injury model assessed as reduction in macrophage count in bronchoalveolar lavage fluid at 50 mg/kg, ip administered 1 hr prior to LPS challenge measured after 12 hrs by Wright-Giemsa staining based hemocytometry; assay type: functional, organism-based; set-up: dose 50 mg/kg; procedure, shortened: as §3
[12] = system: Mus musculus; assay: Antiinflammatory activity against LPS-induced inflammation in BALB/c mouse acute lung injury model assessed as reduction in protein level in bronchoalveolar lavage fluid at 50 mg/kg, ip administered 1 hr prior to LPS challenge measured after 12 hrs by Bradford assay; assay type: functional, organism-based; set-up: dose 50 mg/kg
Procedure, shortened: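 Mouse LPS lung-injury model as described (BALB/c males, intratracheal LPS 1 mg/kg, compound 50 mg/kg ip 1 h beforehand). BAL fluid collected 12 h post-challenge, centrifuged 3000 rpm 10 min at 4 °C; supernatant stored −70 °C; protein by Bradford, expressed as mg/mL BALF. Six mice per group.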

[13] = system: Mus musculus; assay: Antiinflammatory activity against LPS-induced inflammation in BALB/c mouse acute lung injury model assessed as reduction in inflammatory cells infiltration at 50 mg/kg, ip administered 1 hr prior to LPS challenge measured after 12 hrs by hematoxylin and eosin staining based light microscopy; assay type: functional, organism-based; set-up: dose 50 mg/kg
Procedure, shortened: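 Male BALB/c mice (20–25 g, 6/group, fasted 8 h) anesthetized with ketamine/xylazine; LPS 25 μg (1 mg/kg) intratracheal in 50 μL PBS; test agent 50 mg/kg ip 1 h before; PBS vehicle controls. At 12 h right lungs inflated, fixed in 10% buffered formaldehyde, paraffin-embedded, H&E stained; infiltration and wall thickening judged by light microscopy.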

[14] = system: Mus musculus; assay: Antiinflammatory activity against LPS-induced inflammation in BALB/c mouse acute lung injury model assessed as reduction in wet/dry ratio of lung at 50 mg/kg, ip administered 1 hr prior to LPS challenge measured after 12 hrs; assay type: functional, organism-based; set-up: dose 50 mg/kg
Procedure, shortened: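 In BALB/c males given intratracheal LPS (1 mg/kg) after ip dosing at 50 mg/kg 1 h earlier, left lungs excised at 12 h, rinsed thrice in PBS, blotted, weighed, oven-dried at 72 °C for 36–48 h and reweighed; wet/dry ratio indicates edema. Six mice per group.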

[15] = system: Mus musculus; assay: Antiinflammatory activity against LPS-induced inflammation in BALB/c mouse acute lung injury model assessed as reduction in alveolar wall thickening at 50 mg/kg, ip administered 1 hr prior to LPS challenge measured after 12 hrs by hematoxylin and eosin staining based light microscopy
[16] = molecular target: T1, Polyunsaturated fatty acid 5-lipoxygenase; assay: Inhibition of 5-LOX; procedure, shortened: as §1

| Compound | IC50 [1] | GI50 [5] | GI50 [6] | GI50 [7] | other results |
| --- | --- | --- | --- | --- | --- |
| CSc1ccc(COCC#CC(O)c2ccc(F)cc2)cc1 (stereo not given) | 12 µM | 22 µM | 31 µM | 20 µM | inhibition [2]: Active; inhibition [3]: Active; fold change (FC) [4]: 1; Activity [8]: Non-toxic |
| Cc1ccc(-c2cc(C(F)(F)F)nn2-c2ccc(S(N)(=O)=O)cc2)cc1 | – | – | – | – | inhibition [9]: Active; inhibition [10]: Active; inhibition [11]: Active; inhibition [12]: Active; inhibition [13]: Active; Activity [14]: Active; inhibition [15]: Active |
| CSc1ccc(COCC#CC(O)c2ccc(C#N)cc2)cc1 (stereo not given) | 41 µM | 71 µM | 54 µM | 62 µM | – |
| CSc1ccc(COCC#CC(O)c2ccc(C(C)C)cc2)cc1 (stereo not given) | 8 µM | 12 µM | 22 µM | 15 µM | inhibition [2]: Active; inhibition [3]: Active; fold change (FC) [4]: 1; Activity [8]: Non-toxic; inhibition [9]: Active; inhibition [10]: Active; inhibition [11]: Active; inhibition [12]: Active; inhibition [13]: Active; Activity [14]: Active; inhibition [15]: Active |
| CC1=C(C)C(=O)C(CCCCC#CCCCC#CCO)=C(C)C1=O [DOCEBENONE] | 1.7 µM | – | – | – | – |
| CCCCCC(O)C#CCOCc1ccc(SC)cc1 (stereo not given) | > 100 µM | – | – | – | – |
| COc1ccc(C(O)C#CCOCc2ccc(SC)cc2)c(OC)c1OC (stereo not given) | 72 µM | – | – | – | – |
| COc1cccc(C(O)C#CCOCc2ccc(SC)cc2)c1OC (stereo not given) | 69 µM | – | – | – | – |
| COc1cc(C(O)C#CCOCc2ccc(SC)cc2)cc(OC)c1OC (stereo not given) | 80 µM | 100 µM | 100 µM | 100 µM | – |
| OC(C#CCOCc1ccccc1)c1ccccc1 (stereo not given) | > 100 µM | – | – | – | – |
| CSc1ccc(COCC#CC(O)c2cccc([N+](=O)[O-])c2)cc1 (stereo not given) | 62 µM | 71 µM | 54 µM | 62 µM | – |
| COc1ccc(C(O)C#CCOCc2ccc(SC)cc2)cc1 (stereo not given) | > 100 µM | – | – | – | – |
| CCCC(O)C#CCOCc1ccccc1 (stereo not given) | – | – | – | – | IC50 [16]: 760 µM |
| COc1ccc(C(O)C#CCOCc2ccc(SC)cc2)cc1OC (stereo not given) | 80 µM | – | – | – | – |
